This is a sample that favours compounds with a hit; in the whole collection about 3.7% have one here.
KCNK9 inh – KCNK9 potassium channel inhibitors, primary screen, HEK293 cells, thallium flux. Potassium channel subfamily K member 9 (Homo sapiens), Q9NPC2. FluxOR thallium flux fluorescence; active compounds read low. B-score at 10 µM. 310,000 compounds, 1.2% hits;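 active = ratio B-score over 3 SD below the library mean, with starting fluorescence within 5 SD of its mean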;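 also: negative B-score means less thallium flux so channel inhibition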
Kir21 inh – inhibitors of mouse Kir2.1 inward-rectifier potassium channel | B-score at 10 µM | HEK293-Kir2.1, FluxOR thallium flux fluorescence; active compounds read low | Inward rectifier potassium channel 2 (Mus musculus), P35561 | AID 1672, 2009 | 310,000 compounds, 0.85% hits;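 active = fluorescence ratio B-score at or below minus 3 SD of library scores, with starting-brightness B-score within 2 SD, cut at about -4.2 in these data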;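 also: channel flux triggered by added potassium and thallium sulfate stimulus; B-score of peak minus minimum fluorescence over baseline after thallium stimulus; more negative B-score means stronger Kir2.1 block with less thallium influx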
KCNK3 inh – human KCNK3 channel inhibitors, primary screen, CHO cells, FluxOR thallium flux, B-score; FluxOR fluorescence; active compounds read low; B-score at 10 µM; 340,000 compounds, 0.84% hits;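 active = B-score under library mean minus 4 SD, starting fluorescence ratio at most library mean plus 5 SD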;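 also: more negative B-score means stronger inhibition of thallium flux through KCNK3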
KCNQ1 inh – inhibitors of human KCNQ1 channel, primary screen, cell-based, thallium flux, high-throughput; Potassium voltage-gated channel subfamily KQT member 1 (Homo sapiens), P51787; CHO-K1 KCNQ1, FluxOR thallium flux fluorescence; active compounds read high; B-score at 10 µM; 310,000 compounds, 1.3% hits;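 active = compounds whose thallium flux B-score, printed positive for inhibition, exceeds three library SD while starting fluorescence stays within three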;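 also: channel opened by potassium depolarization with thallium stimulus after 20 min compound exposure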
Target sequence (P51787 whole entry, looked up): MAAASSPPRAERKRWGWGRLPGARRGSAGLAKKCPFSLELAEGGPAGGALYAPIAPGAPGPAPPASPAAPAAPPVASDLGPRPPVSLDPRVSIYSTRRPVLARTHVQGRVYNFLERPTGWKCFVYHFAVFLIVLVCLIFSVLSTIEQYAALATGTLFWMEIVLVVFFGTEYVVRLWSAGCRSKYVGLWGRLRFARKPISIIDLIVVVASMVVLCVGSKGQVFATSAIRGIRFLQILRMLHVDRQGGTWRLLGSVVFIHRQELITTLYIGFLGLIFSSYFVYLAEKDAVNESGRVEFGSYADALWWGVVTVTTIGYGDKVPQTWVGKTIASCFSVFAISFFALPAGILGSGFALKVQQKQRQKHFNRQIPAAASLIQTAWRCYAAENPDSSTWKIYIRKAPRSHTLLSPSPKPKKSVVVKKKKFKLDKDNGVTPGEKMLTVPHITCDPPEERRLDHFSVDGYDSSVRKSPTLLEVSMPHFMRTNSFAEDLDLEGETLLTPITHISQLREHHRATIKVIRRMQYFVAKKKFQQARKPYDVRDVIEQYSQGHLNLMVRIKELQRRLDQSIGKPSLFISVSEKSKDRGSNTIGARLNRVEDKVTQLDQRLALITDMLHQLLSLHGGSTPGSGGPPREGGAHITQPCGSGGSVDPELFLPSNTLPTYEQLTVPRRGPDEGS
KCNQ1 act – potentiators or activators of KCNQ1 channel, primary screen, cell-based, thallium flux, high-throughput | Potassium voltage-gated channel subfamily KQT member 1 (Homo sapiens), P51787 | CHO-K1 KCNQ1, thallium flux FluxOR fluorescence; active compounds read high | B-score at 10 µM | 310,000 compounds, 0.35% hits | AID 2648, 2010;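 active = fluorescence ratio B-score, a plate-corrected score, at least three library SD, with initial intensity B-score within 5 SD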
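assay system = CHO-K1 cells stably expressing KCNQ1 | medium = assay buffer, equal DMSO in all wells | timing = 37 °C overnight plating, 90-min dark dye load, 20-min compound pretreatment | measured by = kinetic FluxOR thallium fluorescence, 10-s 1-Hz baseline, 110-s post-stimulus read | measure = fluorescence change relative to baseline, converted to B score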
hERG protect – hERG rescue from dofetilide block, primary screen, cell-based, CHO-hERG, FluxOR thallium flux, dofetilide IC70; dofetilide IC70 present; Voltage-gated inwardly rectifying potassium channel KCNH2 (Homo sapiens), Q12809; activation (rescue from dofetilide block), less the hit threshold, % at 10 µM; 310,000 compounds, 0.51% hits;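 active = activation above the mean of controls blocked by dofetilide plus 5 SD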;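 also: thallium influx through hERG after potassium depolarization seen as dye fluorescence rise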
KCNK9 inh conf – KCNK9 potassium channel inhibitors, confirmation, HEK293 cells, thallium flux, duplicate. shares compounds with KCNK9 inh. FluxOR thallium flux fluorescence. inhibition, % at 10 µM. 4,900 compounds, 43% hits. AID 492992, 2010;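 active = thallium signal inhibited by more than 5 SD of the compound-free buffer control wells, on both duplicate plates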;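 also: 0% = assay buffer control wells without compound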
Kir21 sel – mouse Kir2.1 channel inhibition, confirmation, selectivity assay for KCNK9 modulator project, cell-based, HEK293, thallium flux | AID 492993, 2010 | 4,900 compounds, 4% hits | Kir2.1 cells, FluxOR thallium flux fluorescence | inhibition, % at 10 µM | shares compounds with KCNK9 inh;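 active = thallium signal drop more than 5 SD beyond the mean of the no-compound control wells, seen in both duplicate plates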;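 also: signal is fluorescence rise after thallium addition divided by baseline fluorescence; plate controls were assay buffer only for no effect and full block by chlorpromazine control for full effect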
HEK293 Tl ctr – thallium flux in non-induced HEK293 cells, confirmation, counter-screen for KCNK9 inhibitor project, cell-based, second counter screen, non-induced KCNK9-HEK293; shares compounds with KCNK9 inh; FluxOR thallium flux; inhibition, % at 10 µM; 4,900 compounds, 40% hits;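 active = thallium signal drop beyond 5 SD of the untreated control mean, on both duplicate plates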;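 also: plate controls were buffer only IC0 wells for no effect and SID17386958 at its maximal inhibitory level for full effect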
The depositor's hits bear a star; i = inactive; . = no result shown.

SMILES	KCNK9 inh	Kir21 inh	KCNK3 inh	KCNQ1 inh	KCNQ1 act	hERG protect	KCNK9 inh conf	Kir21 sel	HEK293 Tl ctr
FC(F)(F)c1cccc(OCCN2CCN(Cc3ccccc3)CC2)c1	i	-1.13	i	i	i	-5.7	i	i	i
Cc1ccccc1C(=O)NC(=S)NCCc1ccccc1	i	-0.92	i	i	i	-3.3	.	.	.
COc1ccc(N2CCN(C(=O)c3ccc(F)cc3)CC2)c([N+](=O)[O-])c1	i	-0.05	i	i	i	-9.5	.	.	.
Fc1ccc(/C=C/c2nnc(-c3cccs3)o2)cc1	-8.68*	-0.03	i	i	i	-3.5	33.0%*	i	i
O=C(CCN1C(=O)/C(=C\c2cccc(Br)c2)SC1=S)N1CCOCC1	i	1.4	i	i	i	-1.5	.	.	.
CCC(C)NC(=O)C1CCC(CNS(=O)(=O)c2ccccc2)CC1 (stereo not given)	i	-2.14	i	i	i	-7.5	.	.	.
CNC(=O)CSc1nnc(-c2ccccc2F)n1CCc1ccccc1	i	0.3	i	i	i	-9.9	.	.	.
CCN(C(=O)COC(=O)c1ccc[nH]c1=O)c1cccc2ccccc12	.	.	i	.	.	.	.	.	.
CCCN(CC(=O)Nc1ccc(C)cc1Br)CC(=O)Nc1ccc(F)c(F)c1F	-9.94*	-0.46	i	i	i	-8.4	64.0%*	i	39.0%*
CCCCC(=O)Nc1cccc(NC(=O)c2ccc(Br)o2)c1	-8.53*	-0.81	i	i	i	-17.9	43.0%*	i	i
Cc1c(C)c2ccc(OCC(=O)N(C)C3CCS(=O)(=O)C3)c(C)c2oc1=O (stereo not given)	i	0.21	i	i	i	-5.1	.	.	.
O=C(Nc1ccc(N2CCN(C(=O)c3ccc(Cl)cc3)CC2)cc1)c1cc2ccccc2o1	i	1.81	i	i	i	-11.8	.	.	.
COc1cccc(NC(=O)c2ccco2)c1	i	-1.15	i	i	i	-7.3	.	.	.
COc1ccccc1CNC(=O)CSCc1cnn(-c2ccccc2)c1-n1cccc1	i	-5.76*	i	i	i	-10.5	i	i	i
Cc1csc(SCC(=O)Nc2cc(S(=O)(=O)N(C)C)ccc2C)n1	i	-0.53	i	i	i	-10.4	.	.	.
CCOc1c2ccc(C(=O)NCc3ccc(C(F)(F)F)cc3C(F)(F)F)cc2nn1C	i	-0.76	i	i	i	-4.1	.	.	.
COC(=O)c1cc(Br)ccc1NC(=O)CCNC(=O)c1ccco1	i	-0.36	i	i	i	-4.3	.	.	.
c1ccc(-c2csc(NC3CCCCC3)n2)cc1	i	-0.64	i	i	i	-6.3	i	i	i
Cc1ccccc1/C=C/c1nc2ccccc2c(=O)n1CCc1ccccc1	-11*	-0.01	i	i	i	-6.9	24.5%*	i	33.0%*
COC(=O)c1ccc(COc2ccc(/C=C(\C#N)c3nc4ccccc4[nH]3)cc2OC)o1	-8.37*	1.11	i	i	i	-8.0	40.5%*	i	33.5%*
CNc1nnc(CSc2nc(C)cc(C)n2)s1	i	1.23	i	i	i	-4.6	36.0%*	i	i
CC(=O)N1CC23C=CC(CC2CC12CCCCCC2)O3 (stereo not given)	i	-0.76	i	i	i	-9.7	.	.	.
COc1cc(OC)nc(Oc2ccccc2C(=O)Oc2ccccc2Cl)n1	-11.3*	-3.62	i	i	i	1.1	42.0%*	i	27.5%*
CCOC(=O)C1(Cc2cccc(OC)c2)CCN(Cc2cccn2-c2nccs2)CC1	i	-2.47	i	i	i	-14.4	.	.	.
Clc1ccc(COn2c(-c3ccc(Cl)cc3)nc3ccccc32)cc1	-16.2*	1.54	-10.5*	i	i	-11.6	79.5%*	i	35.5%*
SMILES	KCNK9 inh	Kir21 inh	KCNK3 inh	KCNQ1 inh	KCNQ1 act	hERG protect	KCNK9 inh conf	Kir21 sel	HEK293 Tl ctr
Cc1ccc2c(c1)N(CC(=O)NCCc1ccccc1)C(=O)c1cccnc1O2	i	-1.55	i	i	i	-10.7	i	i	i
COc1ccc(-c2cc(C(=O)N3CCN(c4ncccn4)CC3)c3ccccc3n2)cc1OC	.	.	i	.	.	.	.	.	.
Cc1ccc(Nc2cc(C)c3c(O)cccc3n2)cc1C	i	-1.82	i	i	i	-16.0	.	.	.
COc1ccc(NC(=O)C23CC4CC(C2)CC(c2ccccc2)(C4)C3)c(OC)c1	i	0.35	i	i	i	-2.1	i	i	i
Cc1cccc(C(=O)NC(=S)Nc2cccc3nc(C)ccc23)c1	i	-0.28	i	i	i	-6.8	i	i	i
COc1cc2c(cc1NC(=S)Nc1cccc3ccccc13)oc1ccccc12	i	-4.07	i	i	i	-4.6	.	.	.
CN(Cc1ccccc1)S(=O)(=O)c1ccccc1Br	.	.	i	.	.	.	.	.	.
CCOc1ccc(Nc2nc(Cc3nnc(SCC(=O)c4ccc(C)c(C)c4)o3)cs2)cc1	i	-0.01	i	i	i	-6.1	i	i	i
CC(=O)Oc1ccc2oc(-c3ccccc3)c(C(N)=O)c2c1	i	-0.19	.	i	i	-4.5	.	.	.

High-throughput results (PubChem)
